Reference: ChEMBL document CHEMBL1145494, “Covalent dimer species of beta-defensin Defr1 display potent antimicrobial activity against multidrug-resistant bacterial pathogens” (2007)
In brackets after ≈: the same amount, converted by molar mass. Residues, ends and D or L forms follow the SMILES beside them.

Key:
Pseudomonas aeruginosa [1] = test: Antibacterial activity against Pseudomonas aeruginosa in presence of 50 mM NaCl; format: functional
Procedure, shortened: (§1)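 P. aeruginosa PAO1 (1 × 10^5 CFU in 100 μl) in 10 mM potassium phosphate with 1% (vol/vol) Iso-Sensitest, pH 7.4, containing NaCl (0 to 200 mM). Challenged with peptide in doubling dilutions from 0 to 150 μg/ml at 37°C for 3 h, then plated for CFU. MBC (>99.99% killing) was determined at each NaCl concentration.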

Pseudomonas aeruginosa [2] = test: Antibacterial activity against Pseudomonas aeruginosa in presence of 100 mM NaCl; format: functional; procedure, shortened: as §1
Pseudomonas aeruginosa [3] = test: Antibacterial activity against Pseudomonas aeruginosa in presence of 150 mM NaCl; format: functional; procedure, shortened: as §1
Pseudomonas aeruginosa [4] = test: Antibacterial activity against Pseudomonas aeruginosa in presence of 200 mM NaCl; format: functional; procedure, shortened: as §1
Pseudomonas aeruginosa [5] = test: Antibacterial activity against Pseudomonas aeruginosa PAO1; format: functional
Procedure, shortened: (§2)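 Bacteria grown to mid-log phase in Iso-Sensitest broth, diluted to 1 × 10^6 to 5 × 10^6 CFU/ml in 10 mM potassium phosphate, pH 7.4, with 1% (vol/vol) Iso-Sensitest broth. Peptide dilutions incubated with 100 μl of cells (1 × 10^5 to 5 × 10^5 CFU) at 37°C for 3 h. 10-fold dilutions plated and CFU counted next day. MBC = concentration giving >99.99% kill of inoculum. Triplicate on three occasions, mean taken.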

Pseudomonas aeruginosa [6] = test: Antibacterial activity against meropenem and colistin-resistant Pseudomonas aeruginosa C3425; format: functional; procedure, shortened: as §2
Pseudomonas aeruginosa [7] = test: Antibacterial activity against tobramycin-resistant Pseudomonas aeruginosa H183; format: functional; procedure, shortened: as §2
Pseudomonas aeruginosa [8] = test: Antibacterial activity against tobramycin-resistant Pseudomonas aeruginosa C4269; format: functional; procedure, shortened: as §2
Pseudomonas aeruginosa [9] = test: Antibacterial activity against meropenem and tobramycin-resistant Pseudomonas aeruginosa C3781; format: functional; procedure, shortened: as §2
Escherichia coli = test: Antibacterial activity against Escherichia coli ATCC 25922; format: functional
Procedure, shortened: (§3)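 Mid-log cultures grown in Iso-Sensitest broth, diluted to 1 × 10^6 to 5 × 10^6 CFU/ml in 10 mM potassium phosphate with 1% (vol/vol) Iso-Sensitest broth, pH 7.4. Peptide at various concentrations was incubated with 1 × 10^5 to 5 × 10^5 CFU in 100 μl at 37°C for 3 h. 10-fold dilutions were plated and CFU counted next day. MBC was taken as >99.99% killing of the inoculum, as the mean of triplicates on three independent occasions.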

Burkholderia cepacia = test: Antibacterial activity against Burkholderia cepacia ATCC 25416; format: functional; procedure, shortened: as §3
Burkholderia cenocepacia = test: Antibacterial activity against Burkholderia cenocepacia ATCC BAA-245; format: functional; procedure, shortened: as §3
[10] = test system: Stenotrophomonas maltophilia; test: Antibacterial activity against ciprofloxacin, meropenem and tobramycin-resistant Stenotrophomonas maltophilia C1980; format: functional; procedure, shortened: as §2
[11] = test system: Stenotrophomonas maltophilia; test: Antibacterial activity against ciprofloxacin, meropenem and colistin-resistant Stenotrophomonas maltophilia C3625; format: functional; procedure, shortened: as §2
[12] = test system: Stenotrophomonas maltophilia; test: Antibacterial activity against meropenem and tobramycin-resistant Stenotrophomonas maltophilia C3627; format: functional; procedure, shortened: as §2
[13] = test system: Bordetella bronchiseptica; test: Antibacterial activity against Bordetella bronchiseptica J3083; format: functional; procedure, shortened: as §3
Ralstonia pickettii = test: Antibacterial activity against Ralstonia pickettii R4050/C3079; format: functional; procedure, shortened: as §3
Cupriavidus necator = test: Antibacterial activity against Ralstonia eutropha ATCC 17697; format: functional; procedure, shortened: as §3
Acinetobacter baumannii = test: Antibacterial activity against Acinetobacter baumannii ATCC 19606; format: functional; procedure, shortened: as §3
Enterococcus faecalis = test: Antibacterial activity against Enterococcus faecalis ATCC 700802; format: functional; procedure, shortened: as §3
Staphylococcus aureus [14] = test: Antibacterial activity against Staphylococcus aureus ATCC 25923; format: functional; procedure, shortened: as §3
Candida albicans = test: Antifungal activity against Candida albicans J2922; format: functional
Staphylococcus aureus [15] = test: Antibacterial activity against ciprofloxacin and methicillin-resistant Staphylococcus aureus J2918
[16] = test system: Stenotrophomonas maltophilia; test: Antibacterial activity against ciprofloxacin and meropenem-resistant Stenotrophomonas maltophilia C3626

Compound: H-DPVTYIRNGGIAQYRAIGLRHKIGTAGSPFKCAK-OH
- MBC (Pseudomonas aeruginosa [1]): 25 µg/mL
- MBC (Pseudomonas aeruginosa [2]): 25 µg/mL
- MBC (Pseudomonas aeruginosa [3]): 50 µg/mL
- MBC (Pseudomonas aeruginosa [4]): 50 µg/mL

Compound: POLYMYXIN B
- MBC (Pseudomonas aeruginosa [5]): 0.5 µg/mL
- MBC (Pseudomonas aeruginosa [6]): 1 µg/mL
- MBC (Pseudomonas aeruginosa [7]): 1 µg/mL
- MBC (Pseudomonas aeruginosa [8]): 1 µg/mL
- MBC (Pseudomonas aeruginosa [9]): 0.5 µg/mL
- MBC (Escherichia coli): 0.25 µg/mL
- MBC (Burkholderia cepacia): > 512 µg/mL
- MBC (Burkholderia cenocepacia): > 512 µg/mL
- MBC [10]: 32 µg/mL
- MBC [11]: 32 µg/mL
- MBC [12]: 64 µg/mL
- MBC [13]: 0.12 µg/mL
- MBC (Ralstonia pickettii): > 512 µg/mL
- MBC (Cupriavidus necator): 128 µg/mL
- MBC (Acinetobacter baumannii): 1 µg/mL
- MBC (Enterococcus faecalis): 256 µg/mL
- MBC (Staphylococcus aureus [14]): 256 µg/mL
- MBC (Candida albicans): > 512 µg/mL

Compound: CC[C@H](C)[C@H](NC(=O)CNC(=O)CNC(=O)[C@H](CC(N)=O)NC(=O)[C@H](CCCNC(=N)N)NC(=O)[C@@H](NC(=O)[C@H](CS)NC(=O)[C@@H](NC(=O)[C@@H](NC(=O)[C@@H]1CCCN1C(=O)[C@@H](N)CC(=O)O)C(C)C)[C@@H](C)O)[C@@H](C)CC)C(=O)N[C@@H](CS)C(=O)N[C@@H](CCC(N)=O)C(=O)N[C@@H](Cc1ccc(O)cc1)C(=O)N[C@@H](CCCNC(=N)N)C(=O)N[C@@H](CS)C(=O)N[C@H](C(=O)NCC(=O)N[C@@H](CC(C)C)C(=O)N[C@@H](CCCNC(=N)N)C(=O)N[C@@H](Cc1cnc[nH]1)C(=O)N[C@@H](CCCCN)C(=O)N[C@H](C(=O)NCC(=O)N[C@H](C(=O)N[C@@H](CS)C(=O)NCC(=O)N[C@@H](CO)C(=O)N1CCC[C@H]1C(=O)N[C@@H](Cc1ccccc1)C(=O)N[C@@H](CCCCN)C(=O)N[C@@H](CS)C(=O)N[C@@H](CS)C(=O)N[C@@H](CCCCN)C(=O)O)[C@@H](C)O)[C@@H](C)CC)[C@@H](C)CC (H-DPVTCIRNGGICQYRCIGLRHKIGTCGSPFKCCK-OH)
- MBC (Pseudomonas aeruginosa [5]): 50 µg/mL (≈ 13.4 µM)
- MBC (Pseudomonas aeruginosa [6]): 50 µg/mL (≈ 13.4 µM)
- MBC (Pseudomonas aeruginosa [7]): 100 µg/mL (≈ 26.8 µM)
- MBC (Pseudomonas aeruginosa [8]): > 100 µg/mL
- MBC (Pseudomonas aeruginosa [9]): 100 µg/mL (≈ 26.8 µM)
- MBC (Escherichia coli): > 100 µg/mL
- MBC (Burkholderia cepacia): > 100 µg/mL
- MBC (Burkholderia cenocepacia): > 100 µg/mL
- MBC [10]: > 100 µg/mL
- MBC [11]: > 100 µg/mL
- MBC [12]: > 100 µg/mL
- MBC [13]: > 100 µg/mL
- MBC (Ralstonia pickettii): > 100 µg/mL
- MBC (Cupriavidus necator): > 100 µg/mL
- MBC (Acinetobacter baumannii): 12.5 µg/mL (≈ 3.35 µM)
- MBC (Enterococcus faecalis): 100 µg/mL (≈ 26.8 µM)
- MBC (Staphylococcus aureus [14]): > 100 µg/mL
- MBC (Candida albicans): 25 µg/mL (≈ 6.71 µM)
- MBC (Staphylococcus aureus [15]): > 100 µg/mL
- MBC [16]: > 100 µg/mL

Compound: CC[C@H](C)[C@H](NC(=O)CNC(=O)CNC(=O)[C@H](CC(N)=O)NC(=O)[C@H](CCCNC(=N)N)NC(=O)[C@@H](NC(=O)[C@H](Cc1ccc(O)cc1)NC(=O)[C@@H](NC(=O)[C@@H](NC(=O)[C@@H]1CCCN1C(=O)[C@@H](N)CC(=O)O)C(C)C)[C@@H](C)O)[C@@H](C)CC)C(=O)N[C@@H](CS)C(=O)N[C@@H](CCC(N)=O)C(=O)N[C@@H](Cc1ccc(O)cc1)C(=O)N[C@@H](CCCNC(=N)N)C(=O)N[C@@H](CS)C(=O)N[C@H](C(=O)NCC(=O)N[C@@H](CC(C)C)C(=O)N[C@@H](CCCNC(=N)N)C(=O)N[C@@H](Cc1cnc[nH]1)C(=O)N[C@@H](CCCCN)C(=O)N[C@H](C(=O)NCC(=O)N[C@H](C(=O)N[C@@H](CS)C(=O)NCC(=O)N[C@@H](CO)C(=O)N1CCC[C@H]1C(=O)N[C@@H](Cc1ccccc1)C(=O)N[C@@H](CCCCN)C(=O)N[C@@H](CS)C(=O)N[C@@H](CS)C(=O)N[C@@H](CCCCN)C(=O)O)[C@@H](C)O)[C@@H](C)CC)[C@@H](C)CC (H-DPVTYIRNGGICQYRCIGLRHKIGTCGSPFKCCK-OH)
- MBC (Pseudomonas aeruginosa [5]): 6 µg/mL (≈ 1.58 µM)
- MBC (Pseudomonas aeruginosa [6]): 6 µg/mL (≈ 1.58 µM)
- MBC (Pseudomonas aeruginosa [7]): 6 µg/mL (≈ 1.58 µM)
- MBC (Pseudomonas aeruginosa [8]): 6 µg/mL (≈ 1.58 µM)
- MBC (Pseudomonas aeruginosa [9]): 6 µg/mL (≈ 1.58 µM)
- MBC (Escherichia coli): 8 µg/mL (≈ 2.11 µM)
- MBC (Burkholderia cepacia): > 100 µg/mL
- MBC (Burkholderia cenocepacia): > 100 µg/mL
- MBC [10]: 12.5 µg/mL (≈ 3.3 µM)
- MBC [11]: 6 µg/mL (≈ 1.58 µM)
- MBC [12]: 6 µg/mL (≈ 1.58 µM)
- MBC [13]: 6 µg/mL (≈ 1.58 µM)
- MBC (Ralstonia pickettii): 3 µg/mL (≈ 0.792 µM)
- MBC (Cupriavidus necator): 3 µg/mL (≈ 0.792 µM)
- MBC (Acinetobacter baumannii): 3 µg/mL (≈ 0.792 µM)
- MBC (Enterococcus faecalis): 6 µg/mL (≈ 1.58 µM)
- MBC (Staphylococcus aureus [14]): 10 µg/mL (≈ 2.64 µM)
- MBC (Candida albicans): 3 µg/mL (≈ 0.792 µM)
- MBC (Staphylococcus aureus [15]): 6 µg/mL (≈ 1.58 µM)
- MBC [16]: 3 µg/mL (≈ 0.792 µM)
